# Tests used:
# [1] = Immunostimulatory activity in C57BL/6 mouse BMDC assessed as increase in mean fluorescence intensity of MHC class2 expression at 10 ug relative to untreated control; type: functional
# Method in brief: (§1)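 Bone marrow stem cells from C57Bl/6 J mice grown 6 days in IMDM with 5% FBS, penicillin/streptomycin, glutamax, 2-mercaptoethanol and 20 ng/ml GM-CSF, 37 °C, 5% CO2. Seeded at 5 × 10^5 cells/mL and pulsed with formulations holding 10 µg saponin (cholesterol/phosphatidylcholine film hydration); LPS 10 µg/mL positive control. After 48 h, flow cytometry gated on propidium iodide-negative CD11c+ cells. MFI divided by medium-only MFI. Run 1–3 times.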
# [2] = Immunostimulatory activity in C57BL/6 mouse BMDC assessed as increase in mean fluorescence intensity of CD86 expression at 10 ug relative to untreated control; type: functional; method in brief: as §1
SMILES,fold change (FC) [1],fold change (FC) [2]
CC1(C)CC[C@]2(C(=O)O[C@H]3O[C@H](CO)[C@@H](O)[C@H](O)[C@@H]3O[C@H]3O[C@H](CO)[C@@H](O)[C@H](O)[C@@H]3O[C@H]3O[C@H](CO)[C@@H](O)[C@H](O)[C@@H]3O)CC[C@]3(C)C(=CC[C@@H]4[C@@]5(C)CC[C@H](O[C@H]6O[C@H](CO)[C@@H](O)[C@H](O)[C@@H]6O[C@H]6O[C@H](CO)[C@@H](O)[C@H](O)[C@@H]6O[C@H]6O[C@H](CO)[C@@H](O)[C@H](O)[C@@H]6O)C(C)(C)[C@@H]5CC[C@]43C)[C@@H]2C1,1,0.9
CC1(C)CC[C@]2(C(=O)O[C@H]3O[C@H](CO[C@H]4O[C@H](CO)[C@@H](O)[C@H](O)[C@@H]4O)[C@@H](O)[C@H](O[C@H]4O[C@H](CO)[C@@H](O)[C@H](O)[C@@H]4O)[C@@H]3O)CC[C@]3(C)C(=CC[C@@H]4[C@@]5(C)CC[C@H](O[C@H]6O[C@H](CO[C@H]7O[C@H](CO)[C@@H](O)[C@H](O)[C@@H]7O)[C@@H](O)[C@H](O[C@H]7O[C@H](CO)[C@@H](O)[C@H](O)[C@@H]7O)[C@@H]6O)C(C)(C)[C@@H]5CC[C@]43C)[C@@H]2C1,1.3,2
COC(=O)[C@H]1O[C@@H](O[C@H]2CC[C@]3(C)[C@H]4C(=O)C=C5[C@@H]6C[C@@](C)(C(=O)O)CC[C@]6(C)CC[C@@]5(C)[C@]4(C)CC[C@H]3C2(C)C)[C@H](O[C@@H]2O[C@H](C(=O)O)[C@@H](O)[C@H](O)[C@H]2O)[C@@H](O)[C@@H]1O,1.5,0.9
COC(=O)[C@H]1O[C@@H](O[C@H]2[C@H](O[C@H]3CC[C@]4(C)[C@H]5C(=O)C=C6[C@@H]7C[C@@](C)(C(=O)O)CC[C@]7(C)CC[C@@]6(C)[C@]5(C)CC[C@H]4C3(C)C)O[C@H](C(=O)OC)[C@@H](O)[C@@H]2O)[C@H](O)[C@@H](O)[C@@H]1O,1.1,0.9
CC1(C)CC[C@]2(C(=O)O)CC[C@]3(C)C(=CC[C@@H]4[C@@]5(C)CC[C@H](O[C@H]6O[C@H](CO)[C@@H](O)[C@H](O)[C@@H]6O[C@H]6O[C@H](CO)[C@@H](O)[C@H](O)[C@@H]6O[C@H]6O[C@H](CO)[C@@H](O)[C@H](O)[C@@H]6O)C(C)(C)[C@@H]5CC[C@]43C)[C@@H]2C1,1.1,0.8
CC1(C)CC[C@]2(C(=O)O)CC[C@]3(C)C(=CC[C@@H]4[C@@]5(C)CC[C@H](O[C@H]6O[C@H](CO)[C@@H](O)[C@H](O)[C@@H]6O[C@H]6O[C@H](CO)[C@@H](O)[C@H](O)[C@@H]6O)C(C)(C)[C@@H]5CC[C@]43C)[C@@H]2C1,1.6,1.2
COC(=O)[C@H]1O[C@@H](O[C@H]2CC[C@]3(C)[C@H]4C(=O)C=C5[C@@H]6C[C@@](C)(C(=O)O[C@@H]7O[C@H](CO)[C@@H](O)[C@H](O)[C@H]7O)CC[C@]6(C)CC[C@@]5(C)[C@]4(C)CC[C@H]3C2(C)C)[C@H](O[C@@H]2O[C@H](C(=O)O)[C@@H](O)[C@H](O)[C@H]2O)[C@@H](O)[C@@H]1O,1.3,1.3
COC(=O)[C@H]1O[C@@H](O[C@H]2[C@H](O[C@H]3CC[C@]4(C)[C@H]5C(=O)C=C6[C@@H]7C[C@@](C)(C(=O)O[C@@H]8O[C@H](CO)[C@@H](O)[C@H](O)[C@H]8O)CC[C@]7(C)CC[C@@]6(C)[C@]5(C)CC[C@H]4C3(C)C)O[C@H](C(=O)O)[C@@H](O)[C@@H]2O)[C@H](O)[C@@H](O)[C@@H]1O,1.1,1
COC(=O)[C@H]1O[C@@H](O[C@H]2[C@H](O[C@H]3CC[C@]4(C)[C@H]5C(=O)C=C6[C@@H]7C[C@@](C)(C(=O)O)CC[C@]7(C)CC[C@@]6(C)[C@]5(C)CC[C@H]4C3(C)C)O[C@H](C(=O)O)[C@@H](O)[C@@H]2O)[C@H](O)[C@@H](O)[C@@H]1O,1.4,0.9

# — ChEMBL document CHEMBL1152501, “Mannosylated saponins based on oleanolic and glycyrrhizic acids. Towards synthetic colloidal antigen delivery systems” (2009)
